Results from ChEMBL document CHEMBL1629572 (Antimicrob Agents Chemother, 2009).

Key:
[1] = Inhibition of Influenza B virus (B/Saitama/01/2006(Victoria)) neuraminidase after 30 mins by fluorescence analysis
In short: (§1)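 Virus NA source was mixed with compound in 32.5 mM MES-NaOH pH 6.5 with 4 mM CaCl2 and preincubated 10 min at room temperature. Reaction ran 30 min at room temperature with 100 μM (final) 4-MU-NANA. Fluorescence was read at ex 360/em 460 nm, in triplicate. IC50 came from linear regression of residual activity against log concentration, using concentrations giving 10–90% residual activity.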

Influenza A virus [2] = experiment: Antiviral activity against Influenza A virus (A/Puerto Rico/8/1934(H1N1)) infected in mouse infection model at 95 ug/kg, itn administered 4 hrs pre-infection and at 4 hrs and 17 hrs post-infection up to 20 days; format: functional, organism-based
[3] = Inhibition of Influenza B virus (B/Ohio/01/2005(Victoria)) neuraminidase after 30 mins by fluorescence analysis; in short: as §1
Neuraminidase [4] = molecular target: T1, Neuraminidase (Influenza A virus, UniProt B4URF0); experiment: Inhibition of Influenza A virus (A/duck/England/1/1956(H11N6)) neuraminidase after 30 mins by fluorescence analysis
T1 sequence (B4URF0 whole entry): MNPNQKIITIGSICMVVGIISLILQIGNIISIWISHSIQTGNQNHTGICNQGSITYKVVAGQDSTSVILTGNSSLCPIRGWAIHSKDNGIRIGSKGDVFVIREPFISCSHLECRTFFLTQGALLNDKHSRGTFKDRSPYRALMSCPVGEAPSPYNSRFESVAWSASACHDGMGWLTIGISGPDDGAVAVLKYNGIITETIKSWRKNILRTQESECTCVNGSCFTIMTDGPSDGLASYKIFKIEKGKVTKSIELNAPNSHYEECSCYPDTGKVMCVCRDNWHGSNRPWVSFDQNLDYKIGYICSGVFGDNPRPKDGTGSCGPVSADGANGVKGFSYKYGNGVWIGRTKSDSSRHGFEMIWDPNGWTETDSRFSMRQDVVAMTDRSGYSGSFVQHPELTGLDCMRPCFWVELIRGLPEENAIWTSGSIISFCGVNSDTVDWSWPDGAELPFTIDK

Neuraminidase [5] = molecular target: T1, Neuraminidase; experiment: Inhibition of Influenza A virus (A/Wyoming/03/2003(H3N2)) neuraminidase after 30 mins by fluorescence analysis
Neuraminidase [6] = molecular target: T1, Neuraminidase; experiment: Inhibition of Influenza A virus (A/Wellington/1/2004(H3N2)) neuraminidase after 30 mins by fluorescence analysis
[7] = Inhibition of Influenza B virus (B/Akita/9/2003(Victoria)) neuraminidase after 30 mins by fluorescence analysis; in short: as §1
Neuraminidase [8] = molecular target: T1, Neuraminidase; experiment: Inhibition of Influenza A virus (A/Wisconsin/67/2005(H3N2)) neuraminidase after 30 mins by fluorescence analysis
[9] = Inhibition of Influenza B virus (B/Yamagata/398/2003(Victoria)) neuraminidase after 30 mins by fluorescence analysis; in short: as §1
Neuraminidase [10] = molecular target: T1, Neuraminidase; experiment: Inhibition of Influenza A virus (A/New Caledonia/20/1999(H1N1)) neuraminidase after 30 mins by fluorescence analysis
[11] = Inhibition of Influenza B virus (B/Shiga/31/2002(Yamagata)) neuraminidase after 30 mins by fluorescence analysis; in short: as §1
Neuraminidase [12] = molecular target: T1, Neuraminidase; experiment: Inhibition of Influenza A virus (A/Saitama/78/2003(H1N1)) neuraminidase after 30 mins by fluorescence analysis
[13] = Inhibition of Influenza B virus (B/Yamagata/87/2004(Yamagata)) neuraminidase after 30 mins by fluorescence analysis; in short: as §1
Neuraminidase [14] = molecular target: T1, Neuraminidase; experiment: Inhibition of Influenza A virus (A/R(duck/Mongolia/54/01-duck/Mongolia/47/01)([…])) neuraminidase after 30 mins by fluorescence analysis
Neuraminidase [15] = molecular target: T1, Neuraminidase; experiment: Inhibition of Influenza A virus (A/Shiga/5/2002(H3N2)) neuraminidase after 30 mins by fluorescence analysis
[16] = Inhibition of Influenza B virus (B/Yamagata/145/2003(Victoria)) neuraminidase after 30 mins by fluorescence analysis; in short: as §1
Neuraminidase [17] = molecular target: T1, Neuraminidase; experiment: Inhibition of Influenza A virus (A/duck/Memphis/546/1974(H11N9)) neuraminidase after 30 mins by fluorescence analysis
Neuraminidase [18] = molecular target: T1, Neuraminidase; experiment: Inhibition of Influenza A virus (A/Aichi/193/2004(H1N1)) neuraminidase after 30 mins by fluorescence analysis
Neuraminidase [19] = molecular target: T1, Neuraminidase; experiment: Inhibition of Influenza A virus (A/Tokushima/1/2005(H3N2)) neuraminidase after 30 mins by fluorescence analysis
Neuraminidase [20] = molecular target: T1, Neuraminidase; experiment: Inhibition of Influenza A virus (A/Yamagata/2/2002(H3N2)) neuraminidase after 30 mins by fluorescence analysis
Neuraminidase [21] = molecular target: T1, Neuraminidase; experiment: Inhibition of Influenza A virus (A/Aichi/2/1968(H3N2)) neuraminidase after 30 mins by fluorescence analysis
[22] = Inhibition of Influenza B virus (B/Malaysia/2506/2004(Victoria)) neuraminidase after 30 mins by fluorescence analysis; in short: as §1
Neuraminidase [23] = molecular target: T1, Neuraminidase; experiment: Inhibition of Influenza A virus (A/Okinawa/42/2004(H1N1)) neuraminidase after 30 mins by fluorescence analysis
Neuraminidase [24] = molecular target: T1, Neuraminidase; experiment: Inhibition of Influenza A virus (A/duck/Alberta/60/1976(H12N5)) neuraminidase after 30 mins by fluorescence analysis
[25] = Inhibition of Influenza B virus (B/Yamagata/113/2005(Yamagata)) neuraminidase after 30 mins by fluorescence analysis; in short: as §1
Neuraminidase [26] = molecular target: T1, Neuraminidase; experiment: Inhibition of Influenza A virus (A/Yamagata/83/2006(H1N1)) neuraminidase after 30 mins by fluorescence analysis
Neuraminidase [27] = molecular target: T1, Neuraminidase; experiment: Inhibition of Influenza A virus (A/turkey/Ontario/6,118/1968(H8N4)) neuraminidase after 30 mins by fluorescence analysis
Neuraminidase [28] = molecular target: T1, Neuraminidase; experiment: Inhibition of Influenza A virus (A/Shiga/1/2002(H1N1)) neuraminidase after 30 mins by fluorescence analysis
Neuraminidase [29] = molecular target: T1, Neuraminidase; experiment: Inhibition of Influenza A virus (A/Yamagata/32/1989(H1N1)) neuraminidase after 30 mins by fluorescence analysis
[30] = Inhibition of Influenza B virus (B/Yamagata/85/2004(Yamagata)) neuraminidase after 30 mins by fluorescence analysis; in short: as §1
Neuraminidase [31] = molecular target: T1, Neuraminidase; experiment: Inhibition of Influenza A virus (A/duck/Hokkaido/84/2002(H5N3)) neuraminidase after 30 mins by fluorescence analysis
[32] = Inhibition of Influenza B virus (B/Shiga/17/2002(Victoria)) neuraminidase after 30 mins by fluorescence analysis; in short: as §1
[33] = Inhibition of Influenza B virus (B/Tokushima/1/2005(Yamagata)) neuraminidase after 30 mins by fluorescence analysis; in short: as §1
Neuraminidase [34] = molecular target: T1, Neuraminidase; experiment: Inhibition of Influenza A virus (A/Yamagata/57/2002(H1N1)) neuraminidase after 30 mins by fluorescence analysis
[35] = Inhibition of Influenza B virus (B/Sapporo/29/2005(Yamagata)) neuraminidase after 30 mins by fluorescence analysis; in short: as §1
[36] = Inhibition of Influenza B virus (B/Shizuoka/58/2004(Yamagata)) neuraminidase after 30 mins by fluorescence analysis; in short: as §1
Influenza A virus [37] = experiment: Antiviral activity against Influenza A virus (A/Puerto Rico/8/1934(H1N1)) infected in mouse infection model at 0.3 umol/kg, itn administered 4 hrs pre-infection and at 4 hrs and 17 hrs post-infection up to 20 days; format: functional, organism-based
In short: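 BALB/c females, 5–6 weeks old, were anaesthetised and infected intranasally with 1,500 PFU/mouse A/PR/8/34 in PBS with 0.42% BSA. Three intranasal doses of 0.3 μmol/kg in saline (50 μl) were given at 4 h pre-infection and at 4 h and 17 h post-infection. Survival was read daily for 20 days, 10–12 mice per group.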

Neuraminidase [38] = molecular target: T1, Neuraminidase; experiment: Inhibition of Influenza A virus (A/Hiroshima/52/2005(H3N2)) neuraminidase after 30 mins by fluorescence analysis
Neuraminidase [39] = molecular target: T1, Neuraminidase; experiment: Inhibition of Influenza A virus (A/Puerto Rico/8/1934(H1N1)) neuraminidase after 30 mins by fluorescence analysis
Neuraminidase [40] = molecular target: T1, Neuraminidase; experiment: Inhibition of Influenza A virus (A/Saitama/80/2003(H3N2)) neuraminidase after 30 mins by fluorescence analysis
[41] = Inhibition of Influenza B virus (B/Shanghai/361/2002(Yamagata)) neuraminidase after 30 mins by fluorescence analysis; in short: as §1
Neuraminidase [42] = molecular target: T1, Neuraminidase; experiment: Inhibition of Influenza A virus (A/Yamagata/3/2002(H1N1)) neuraminidase after 30 mins by fluorescence analysis

## CCCCCCCC(=O)OC[C@@H](O)[C@@H](OC)[C@@H]1OC(C(=O)O)=C[C@H](NC(=N)N)[C@H]1NC(C)=O [LANINAMIVIR OCTANOATE]
[1]
  IC50: 45500 nM
Influenza A virus [2]
  Activity: Non-toxic
[3]
  IC50: 12800 nM
Neuraminidase [4]
  IC50: 262 nM
Neuraminidase [5]
  IC50: 114 nM
Neuraminidase [6]
  IC50: 157 nM
[7]
  IC50: 13800 nM
Neuraminidase [8]
  IC50: 187 nM
[9]
  IC50: 12400 nM
Neuraminidase [10]
  IC50: 666 nM
[11]
  IC50: 10500 nM
Neuraminidase [12]
  IC50: 940 nM
[13]
  IC50: 7790 nM
Neuraminidase [14]
  IC50: 276 nM
Neuraminidase [15]
  IC50: 64.2 nM
[16]
  IC50: 15900 nM
Neuraminidase [17]
  IC50: 356 nM
Neuraminidase [18]
  IC50: 983 nM
Neuraminidase [19]
  IC50: 131 nM
Neuraminidase [20]
  IC50: 46.6 nM
Neuraminidase [21]
  IC50: 164 nM
[22]
  IC50: 11100 nM
Neuraminidase [23]
  IC50: 631 nM
Neuraminidase [24]
  IC50: 1140 nM
[25]
  IC50: 3500 nM
Neuraminidase [26]
  IC50: 733 nM
Neuraminidase [27]
  IC50: 420 nM
Neuraminidase [28]
  IC50: 733 nM
Neuraminidase [29]
  IC50: 882 nM
[30]
  IC50: 7190 nM
Neuraminidase [31]
  IC50: 456 nM
[32]
  IC50: 7680 nM
[33]
  IC50: 3710 nM
Neuraminidase [34]
  IC50: 1170 nM
[35]
  IC50: 3600 nM
[36]
  IC50: 7530 nM
Influenza A virus [37]
  Activity: Non-toxic
Neuraminidase [38]
  IC50: 69.1 nM
Neuraminidase [39]
  IC50: 931 nM
Neuraminidase [40]
  IC50: 39.2 nM
[41]
  IC50: 6660 nM
Neuraminidase [42]
  IC50: 709 nM
